Read-outs that look alike come from different tables or passages of the source.
Format: in vivo, human
Settings: for Glucose intervention needed, subjects: between 2 and 6 hours postdose
In short: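 Randomized crossover: single s.c. pen dose of test or comparator insulin (100 U/mL) at two visits 3–22 days apart. Subjects were hospitalised 12 h and fasted to 6 h. AEs were treatment-emergent if onset was ≤7 days postdose. Hypoglycaemia followed ADA/ISPAD definitions, confirmed by meter PG <56 mg/dL and counted up to the next insulin or 16 h. Glucose was given below 56 mg/dL or at investigator discretion.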

[1] = across the three age groups, 0.2 U/kg s.c. single dose

## insulin aspart [IAsp]
[1]
  Safety and tolerability: safe and well tolerated
  Serious AEs: No serious AEs were observed
  Severe hypoglycemic episodes: No severe hypoglycemic episodes were reported
adults, N = 15, 0.2 U/kg s.c. single dose
  Confirmed hypoglycemic episodes (PG below 56 mg/dL), number: three
adults
  Glucose intervention needed, subjects: three
All age groups
  Glucose intervention needed, subjects: seven
children
  Glucose intervention needed, subjects: three

From publication PMC7383777 (Pediatric Diabetes, 2020)
